Results published in ChEMBL document CHEMBL3621132, “Discovery of diazepane amide DORAs and 2-SORAs enabled by exploration of isosteric quinazoline replacements” (Bioorg Med Chem Lett, 2015).
The source made the active and inactive calls. No cut-off for these calls is given here.

How the values were obtained:
[1] = Clearance in dog at 0.125 mg/kg, iv; format: ADME, organism-based, Canis lupus familiaris; details: in vivo
How it was run: (§1)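 Intravenous PK in rat (2 mg/kg) and dog (0.125 or 0.5 mg/kg), vehicle 100% DMSO, n = 2. Clearance, Vdss and half-life were determined.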

[2] = AUC in satellite rat sleep model at 30 mg/kg, po; format: ADME, organism-based; details: in vivo
How it was run: (§2)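 Satellite rats from the sleep study were given 30 mg/kg orally as the free base in 20% Vitamin E TPGS in water (n = 3). Plasma AUC, Cmax and Tmax were measured over the sleep experiment.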

[3] = Tmax in satellite rat sleep model at 30 mg/kg, po; format: ADME, organism-based; details: in vivo; how it was run: as §2
[4] = Cmax in satellite rat sleep model at 30 mg/kg, po; format: ADME, organism-based; set-up: dose 30 mg/kg, route oral; details: in vivo; how it was run: as §2
[5] = tested on: Rattus norvegicus; test: Anti-insomnia activity in rat sleep model assessed as reduction of active wake at 30 mg/kg, po up to 2 hrs; format: functional, organism-based
[6] = tested on: Rattus norvegicus; test: Anti-insomnia activity in rat sleep model assessed as increase in slow wave at 30 mg/kg, po up to 2 hrs; format: functional, organism-based
[7] = tested on: Rattus norvegicus; test: Anti-insomnia activity in rat sleep model assessed as increase in REM sleep at 30 mg/kg, po up to 2 hrs; format: functional, organism-based
[8] = organism: Rattus norvegicus; test: Ex vivo receptor occupancy at human OX2R expressed in transgenic rat at plasma concentration of 0.35 uM; format: functional
[9] = Plasma protein binding in dog; format: ADME, cell-free, Canis lupus familiaris; details: read-out: PPB (converted)
[10] = Plasma protein binding in rat; format: ADME, cell-free; details: read-out: PPB (converted)
[11] = Plasma protein binding in human; format: ADME, cell-free; details: read-out: PPB (converted)
[12] = molecular target: T1, Orexin receptor type 2 (Homo sapiens, UniProt O43614); test: Antagonist activity at human orexin 2 receptor expressed in CHO cells assessed as inhibition of orexin-A-induced intracellular calcium level after 60 mins by FLIPR assay; format: functional, cell-based
T1 sequence (O43614 whole entry): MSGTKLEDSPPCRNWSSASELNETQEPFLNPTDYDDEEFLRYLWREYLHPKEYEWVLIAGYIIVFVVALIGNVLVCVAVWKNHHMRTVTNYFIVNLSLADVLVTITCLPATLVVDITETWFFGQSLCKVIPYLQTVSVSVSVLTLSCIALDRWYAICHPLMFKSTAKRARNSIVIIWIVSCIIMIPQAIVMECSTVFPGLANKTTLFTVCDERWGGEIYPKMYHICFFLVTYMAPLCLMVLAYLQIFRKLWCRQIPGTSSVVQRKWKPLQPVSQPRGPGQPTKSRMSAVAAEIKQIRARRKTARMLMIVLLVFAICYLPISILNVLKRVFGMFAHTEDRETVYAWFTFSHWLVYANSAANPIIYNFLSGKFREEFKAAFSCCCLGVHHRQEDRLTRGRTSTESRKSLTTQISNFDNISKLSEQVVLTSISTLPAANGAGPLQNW

[13] = Apparent permeability of the compound assessed […] by cell based assay; format: physicochemical
[14] = Lipophilicity, log D of the compound by HPLC analysis; format: physicochemical
[15] = Clearance in rat at 2 mg/kg, iv; format: ADME, organism-based; details: in vivo; how it was run: as §1
[16] = Volume of distribution at steady state in rat at 2 mg/kg, iv; format: ADME, organism-based; details: in vivo, read-out: Vdss; how it was run: as §1
[17] = Half life in rat at 2 mg/kg, iv; format: ADME, organism-based; details: in vivo; how it was run: as §1
[18] = Volume of distribution at steady state in dog at 0.125 mg/kg, iv; format: ADME, organism-based, Canis lupus familiaris; details: in vivo, read-out: Vdss; how it was run: as §1
[19] = Half life in dog at 0.125 mg/kg, iv; format: ADME, organism-based, Canis lupus familiaris; details: in vivo; how it was run: as §1
[20] = AUC in rat at 10 mg/kg, po; format: ADME, organism-based; details: in vivo
[21] = Tmax in rat at 10 mg/kg, po; format: ADME, organism-based; details: in vivo
How it was run: (§3)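 Rats were dosed orally at 10 mg/kg in 100% PEG200 (n = 2), as the free base or the hydrochloride salt. AUC, Tmax, Cmax and bioavailability (F) were derived from plasma levels.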

[22] = Cmax in rat at 10 mg/kg, po; format: ADME, organism-based; set-up: dose 10 mg/kg, route oral; details: in vivo; how it was run: as §3
[23] = Oral bioavailability in rat at 10 mg/kg; format: ADME, organism-based; details: in vivo; how it was run: as §3
[24] = AUC in dog at 3 mg/kg, po; format: ADME, organism-based, Canis lupus familiaris; details: in vivo
[25] = Tmax in dog at 3 mg/kg, po; format: ADME, organism-based, Canis lupus familiaris; details: in vivo
How it was run: (§4)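 Oral dosing in dogs at 3 mg/kg as the free base in 20% Vitamin E TPGS in water (n = 2). AUC, Tmax, Cmax and oral bioavailability were determined from plasma.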

[26] = Cmax in dog at 3 mg/kg, po; format: ADME, organism-based, Canis lupus familiaris; set-up: dose 3 mg/kg, route oral; details: in vivo; how it was run: as §4
[27] = Oral bioavailability in dog at 3 mg/kg; format: ADME, organism-based, Canis lupus familiaris; details: in vivo; how it was run: as §4
[28] = Oral bioavailability in satellite rat sleep model at 30 mg/kg; format: ADME, organism-based; details: in vivo; how it was run: as §2
[29] = organism: Rattus norvegicus; test: Ex vivo receptor occupancy at human OX2R expressed in transgenic rat at plasma concentration of 1 uM; format: functional
[30] = molecular target: Orexin receptor type 1 (Homo sapiens) (UniProt O43613); test: Binding affinity to human orexin 1 receptor expressed in CHO cells after 3 hrs by radioligand binding assay
[31] = molecular target: Orexin receptor type 2 (Homo sapiens) (UniProt O43614); test: Antagonist activity at human orexin 2 receptor expressed in CHO cells assessed as inhibition of orexin-A-induced intracellular calcium level after 60 mins by FLIPR assay; details: 1 h
[32] = molecular target: Orexin receptor type 2 (Homo sapiens) (UniProt O43614); test: Binding affinity to human orexin 2 receptor expressed in CHO cells after 3 hrs by radioligand binding assay
[33] = Tmax in mouse at 300 mg/kg, po; format: ADME, organism-based; details: in vivo
How it was run: (§5)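 Mice were dosed orally at 300 mg/kg as the free base in 20% Vitamin E TPGS in water, during the active phase of the sleep study. Cmax and Tmax were taken from plasma.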

[34] = Cmax in mouse at 300 mg/kg, po; format: ADME, organism-based; set-up: dose 300 mg/kg, route oral; details: in vivo; how it was run: as §5
[35] = Volume of distribution at steady state in dog at 0.5 mg/kg, iv; format: ADME, organism-based, Canis lupus familiaris; details: in vivo, read-out: Vdss; how it was run: as §1
[36] = Half life in dog at 0.5 mg/kg, iv; format: ADME, organism-based, Canis lupus familiaris; details: in vivo; how it was run: as §1
[37] = Clearance in dog at 0.5 mg/kg, iv; format: ADME, organism-based, Canis lupus familiaris; details: in vivo; how it was run: as §1
[38] = tested on: P-glycoprotein; test: Permeability of the compound assessed as human p-glycoprotein-mediated permeability ratio from basolateral to apical direction; format: ADME; details: not told
[39] = tested on: P-glycoprotein; test: Permeability of the compound assessed as rat p-glycoprotein-mediated permeability ratio from basolateral to apical direction; format: ADME; details: not told
[40] = organism: Homo sapiens; test: Selectivity ratio of IC50 for human orexin 1 receptor Ile408-Val mutant to IC50 for human orexin 2 receptor
[41] = tested on: Liver microsome; test: Bioactivation of compound in human liver microsomes assessed as AUC of GSH-adduct formation at 10 uM after 60 mins by HRMS analysis relative to labetalol; details: 1 h
[42] = tested on: Liver microsome; test: Bioactivation of compound in rat liver microsomes assessed as AUC of GSH-adduct formation at 10 uM after 60 mins by HRMS analysis relative to labetalol; details: 1 h

C[C@@H]1CCN(c2ncc3cc(F)ccc3n2)CCN1C(=O)c1ccccc1-n1nccn1
clearance [1]: 0.18 L/h/kg
AUC [2]: 4.5 µM·h
Tmax [3]: 1.3 h
Cmax [4]: 2 µM
Activity [5]: Active
Activity [6]: Active
Activity [7]: Active
Activity [8]: 90%

COc1nc(N2CC[C@@H](C)N(C(=O)c3cc(C)ccc3-n3nccn3)CC2)ncc1C(F)(F)F
fraction unbound [9]: 0.005
fraction unbound [10]: 0.05
fraction unbound [11]: 0.04
IC50 [12]: 0.027 µM
clearance [1]: 0.18 L/h/kg
Papp [13]: 280 nm/s
logD [14]: 3.4
clearance [15]: 2.22 L/h/kg
Vd [16]: 2.5 L/kg
half-life [17]: 1.1 h
Vd [18]: 0.4 L/kg
half-life [19]: 2.4 h
AUC [20]: 0.6 µM·h
Tmax [21]: 3 h
Cmax [22]: 0.2 µM
bioavailability [23]: 8%
AUC [24]: 9.9 µM·h
Tmax [25]: 0.6 h
Cmax [26]: 2.3 µM
bioavailability [27]: 23%
AUC [2]: 5.5 µM·h
Tmax [3]: 0.8 h
Cmax [4]: 2.5 µM
bioavailability [28]: 19%
Activity [5]: Active
Activity [6]: Active
Activity [7]: Active
Activity [29]: 83%
Ki [30]: 0.0015 µM
IC50 [31]: 0.027 µM

Cc1nc(N2CC[C@@H](C)N(C(=O)c3ccccc3-n3nccn3)CC2)ncc1C(F)(F)F
IC50 [12]: 0.019 µM
clearance [1]: 0.3 L/h/kg
Ki [30]: 0.011 µM
IC50 [31]: 0.019 µM

Cc1cnc(Cl)nc1N1CC[C@@H](C)N(C(=O)c2ccccc2-n2nccn2)CC1
IC50 [12]: 0.042 µM
Ki [32]: 0.0026 µM
Ki [30]: 0.76 µM

C[C@@H]1CCN(c2nc(Cl)ncc2Cl)CCN1C(=O)c1ccccc1-n1nccn1
IC50 [12]: 0.025 µM
Ki [32]: 0.0011 µM
Ki [30]: 0.85 µM

C[C@@H]1CCN(c2nc(Cl)ncc2C(F)(F)F)CCN1C(=O)c1ccccc1-n1nccn1
IC50 [12]: 0.072 µM
Ki [30]: 1.1 µM
IC50 [31]: 0.072 µM

Cc1ccc(-n2nccn2)c(C(=O)N2CCN(c3ncc(C(F)(F)F)c(C)n3)CC[C@H]2C)c1
IC50 [12]: 0.085 µM
clearance [1]: 0.6 L/h/kg
Ki [32]: 0.0005 µM
Ki [30]: 0.0016 µM

Cc1ccc(-n2nccn2)c(C(=O)N2CCN(c3ncc(Cl)c(C)n3)CC[C@H]2C)c1
IC50 [12]: 0.02 µM
clearance [1]: 0.54 L/h/kg
Ki [30]: 0.0061 µM
IC50 [31]: 0.02 µM

Cc1ccc(-n2nccn2)c(C(=O)N2CCN(c3ncc(C)c(Cl)n3)CC[C@H]2C)c1
IC50 [12]: 0.028 µM
clearance [1]: 0.48 L/h/kg
Ki [32]: 0.0004 µM
Ki [30]: 0.0039 µM
IC50 [31]: 0.028 µM

Cc1ncc(Cl)c(N2CC[C@@H](C)N(C(=O)c3ccccc3-n3nccn3)CC2)n1
Tmax [33]: 1 h
Cmax [34]: 18 µM
Vd [35]: 0.8 L/kg
half-life [36]: 0.9 h
clearance [37]: 0.9 L/h/kg
fraction unbound [9]: 0.05
fraction unbound [10]: 0.12
fraction unbound [11]: 0.05
IC50 [12]: 0.048 µM
efflux ratio [38]: 0.7
efflux ratio [39]: 1.5
Papp [13]: 340 nm/s
logD [14]: 2.8
clearance [15]: 7.08 L/h/kg
Vd [16]: 7 L/kg
half-life [17]: 3.2 h
AUC [20]: 1.2 µM·h
Tmax [21]: 0.4 h
Cmax [22]: 0.9 µM
bioavailability [23]: 35%
AUC [24]: 1.8 µM·h
Tmax [25]: 0.4 h
Cmax [26]: 1.3 µM
bioavailability [27]: 19%
Ki [32]: 0.0036 µM
Ki [30]: 1.8 µM

COc1nc(N2CC[C@@H](C)N(C(=O)c3ccccc3-n3nccn3)CC2)ncc1C(F)(F)F
IC50 [12]: 0.021 µM
clearance [1]: 0.18 L/h/kg
Ki [32]: 0.0007 µM
Ki [30]: 0.0063 µM
IC50 [31]: 0.021 µM

Cc1ncc(C(F)(F)F)c(N2CC[C@@H](C)N(C(=O)c3ccccc3-n3nccn3)CC2)n1
IC50 [12]: 0.088 µM
Ki [32]: 0.031 µM
Ki [30]: 4.2 µM
IC50 [31]: 0.088 µM

Cc1ncc(C)c(N2CC[C@@H](C)N(C(=O)c3ccccc3-n3nccn3)CC2)n1
IC50 [12]: 0.082 µM
Ki [30]: 3.6 µM

COc1nc(N2CC[C@@H](C)N(C(=O)c3cc(C)ccc3-n3nccn3)CC2)ncc1C
IC50 [12]: 0.031 µM
Ki [32]: 0.0006 µM
Ki [30]: 0.014 µM
IC50 [31]: 0.031 µM

Cc1ccc(-n2nccn2)c(C(=O)N2CCN(c3ncc(C(F)(F)F)c(Cl)n3)CC[C@H]2C)c1
IC50 [12]: 0.14 µM
clearance [1]: 0.9 L/h/kg
Ki [32]: 0.0006 µM
Ki [30]: 0.0007 µM
IC50 [31]: 0.14 µM

COc1ncc(C(F)(F)F)c(N2CC[C@@H](C)N(C(=O)c3ccccc3-n3nccn3)CC2)n1
Ratio IC50 [40]: 7
IC50 [12]: 0.245 µM

Cc1ccc(-n2nccn2)c(C(=O)N2CCN(c3nc4cc(Cl)ccc4o3)CC[C@H]2C)c1 [SUVOREXANT]
Activity [41]: > 95%
Activity [42]: > 95%

C[C@@H]1CCN(c2ncc(C(F)(F)F)c(Cl)n2)CCN1C(=O)c1ccccc1-n1nccn1
IC50 [12]: 0.088 µM
Ki [30]: 0.0051 µM
IC50 [31]: 0.088 µM
